The results in this text go back to ChEMBL document CHEMBL5715946 (Chem Biol, 2010).

Activity calls are given as the source filed them. The calls are words filed in the database; no cut-off is given here.

The nature of assay [1]: Reduction in MIF expression in MIF siRNA transfected rat H9c2 cell culture medium at 3 uM measured after 24 hrs ELISA relative to control. It is filed as functional. Further details: scale not given: the % may be the effect or the level left. In a few lines:
(§1)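 H9c2 cells transfected with 100 nM rat MIF siRNA or negative-control siRNA using Oligofectamine in Opti-MEM, then treated with 3 μM compound for 24 hr. MIF mRNA by real-time qPCR; MIF protein in cell lysate and medium by ELISA. Mean ± SD, n = 3.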
Background: An ELISA detects its analyte on a solid surface through an enzyme-linked reagent.

The subject of assay [2] is Cardiac muscle cell. As to the kind of experiment: Cytoprotective activity against DOX-induced neonatal Wistar rat cardiomyocyte death assessed as increase in cell viability at 4.6 to 370 nM preincubated for 3 hrs followed by DOX addition and measured after 18 hrs by WST-8 assay. In kind it is functional, cell-based. Particulars: dose 4.6-370 nM, time 21.0 hrs. The gist of the method:
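Neonatal rat cardiomyocytes, isolated by proteinase digestion and preplating, pretreated with samples for 3 hr in serum-free medium, then exposed to 200 nM doxorubicin for 18 hr. Viability by WST-8. Mean ± SD, n = 6.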
In general terms: Formazan colour is commonly taken as a measure of viable cells.

Assay [3] deals with Macrophage migration inhibitory factor (Rattus norvegicus) (UniProt P30904). As to the kind of experiment: Induction of MIF-stimulated ARE activity in rat H9c2 cells assessed as increase in GST Ya expression at 3 uM incubated for 24 hrs by RT-qPCR analysis. It is filed as cell-based.
Target sequence in this assay (P30904 2-115 limits assumed): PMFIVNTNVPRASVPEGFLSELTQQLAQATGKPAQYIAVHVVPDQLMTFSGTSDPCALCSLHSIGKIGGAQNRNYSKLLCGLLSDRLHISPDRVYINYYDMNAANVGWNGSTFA
Assay [4] relates to Antioxidant response element. As to the kind of experiment: Induction of ARE activity in serum-deprived neonatal Wistar rat cardiomyocytes assessed as increase in HO-1 mRNA level up to 3 uM measured after 24 hrs by RT-qPCR analysis. It is filed as cell-based. Particulars: Cardiomyocyte. In a few lines: (§2)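 Neonatal rat cardiomyocytes exposed to samples or vehicle in M-199 with 1% penicillin-streptomycin, no serum, for 24 hr. GST Ya and HO-1 mRNA measured by real-time qPCR (mean ± SD, n = 3); protein by western blot with β-actin as control.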

Assay [5] has as its system Cardiac muscle cell. The experiment in a line: Cytoprotective activity against serum deprivation-induced neonatal Wistar rat cardiomyocyte death assessed as suppression of internucleosomal cleavage of genomic DNA at 0.37 uM measured after 3 days by agarose gel electrophoresis. In kind it is functional, cell-based. Particulars: time 3.0 day. The gist of the method:
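Neonatal rat cardiomyocytes held with or without 0.37 μM compound in serum-free medium for 3 days. Genomic DNA then isolated and internucleosomal laddering examined by agarose gel electrophoresis.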

Assay [6] can be described thus: Upregulation of bilirubin-specific UDP glucuronosyltransferase gene expression in serum-deprived neonatal Wistar rat cardiomyocyte at 0.37 uM incubated for 21 hrs by microarray analysis relative to control. It is filed as functional, Cardiac muscle cell. In a few lines:
(§3)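 Primary neonatal rat cardiomyocytes cultured with or without 0.37 μM compound in serum-free medium for 21 hr. Total RNA profiled on the rat genome U34A GeneChip array (about 7000 known genes).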

For assay [7], the target named is T1, Macrophage migration inhibitory factor (Homo sapiens) (UniProt P14174).
T1 sequence (whole entry): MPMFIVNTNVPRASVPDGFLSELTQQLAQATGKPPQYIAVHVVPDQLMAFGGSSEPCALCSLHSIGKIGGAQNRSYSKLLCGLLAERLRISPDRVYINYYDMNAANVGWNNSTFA
The experiment in a line: Binding affinity to BTZO-12 sensor chip immobilized recombinant human C-terminal His-tagged MIF expressed in Escherichia coli BL21 (DE3) by SPR analysis. In a few lines: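 Sensor chip carrying immobilized BTZO-12; MIF (wild type or point mutants) passed over it and specific binding monitored by surface plasmon resonance.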
A general note: SPR reads the build-up and loss of mass on a sensor chip optically.

Assay [8] addresses Macrophage migration inhibitory factor (Rattus norvegicus) (UniProt P30904). The experiment in a line: Inhibition of recombinant rat MIF expressed in Escherichia coli BL21 (DE3) assessed as reduction in tautomerase activity at 30 uM using L-dopachrome carboxy-methyl ester as substrate by spectrophotometry relative to control. In a few lines:
(§4)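 Purified recombinant rat MIF tautomerase assayed with purified L-dopachrome carboxy-methyl ester as substrate in pH 6.0 buffer; rate taken over the initial 30 s. Mean ± SD, n = 4.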
Target sequence in this assay (P30904 2-115 limits assumed): as the sequence (P30904 2-115 limits assumed) above

The nature of assay [9]: Reduction in MIF expression in MIF siRNA transfected rat H9c2 cell lysates at 3 uM measured after 24 hrs ELISA relative to control. In kind it is functional. Further details: scale not given: the % may be the effect or the level left. In a few lines: as §1
A short description of assay [10]: Upregulation of gamma-glutamylcysteine synthetase gene expression in serum-deprived neonatal Wistar rat cardiomyocyte at 0.37 uM incubated for 21 hrs by microarray analysis relative to control. In kind it is functional, Cardiac muscle cell. The gist of the method:
(§5)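 Primary neonatal rat cardiomyocytes, isolated by proteinase digestion with preplating to deplete nonmyocytes, cultured in serum-free medium with or without 0.37 μM compound for 21 hr. Total RNA was recovered and global expression profiled on an Affymetrix GeneChip rat genome U34A array (about 7000 known genes). Change is relative to untreated cells.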

Assay [11] can be described thus: Upregulation of heme oxygenase-1 gene expression in serum-deprived neonatal Wistar rat cardiomyocyte at 0.37 uM incubated for 21 hrs by microarray analysis relative to control. In kind it is functional, Cardiac muscle cell. In a few lines:
as §5

A short description of assay [12]: Upregulation of NAD(P)H-menadione oxidoreductase gene expression in serum-deprived neonatal Wistar rat cardiomyocyte at 0.37 uM incubated for 21 hrs by microarray analysis relative to control. In kind it is functional, Cardiac muscle cell. The gist of the method: as §3
For assay [13], the target named is Macrophage migration inhibitory factor (Rattus norvegicus) (UniProt P30904). As to the kind of experiment: Inhibition of MIF tautomerase activity in rat H9c2 cells at 30 uM using L-dopachrome carboxy-methyl ester as substrate incubated for 6 hrs under serum-free medium by spectrophotometry relative to control. It is filed as cell-based. In a few lines: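 H9c2 cells exposed to 30 μM compound for 6 hr; MIF tautomerase activity then measured in cell lysate.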
Target sequence in this assay (P30904 2-115 limits assumed): as the sequence (P30904 2-115 limits assumed) above

Assay [14] has the same target. The experiment in a line: Inhibition of [3H]-BTZO-1 binding to recombinant rat C-terminal His-tagged MIF expressed in Escherichia coli BL21 (DE3) measured after 3 hrs by SPA.
Target sequence in this assay (P30904 whole entry, looked up): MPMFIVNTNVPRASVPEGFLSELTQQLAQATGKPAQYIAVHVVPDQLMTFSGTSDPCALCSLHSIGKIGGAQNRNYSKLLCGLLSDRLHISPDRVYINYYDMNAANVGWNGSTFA
For assay [15] the target is unchanged. The experiment in a line: Inhibition of recombinant rat MIF expressed in Escherichia coli BL21 (DE3) assessed as reduction in tautomerase activity at 3.75 to 30 uM using L-dopachrome carboxy-methyl ester as substrate by spectrophotometry. As to conditions: dose 3.75-30 µM. The gist of the method: as §4
Target sequence in this assay (P30904 2-115 limits assumed): as the sequence (P30904 2-115 limits assumed) above
Assay [16] can be described thus: Upregulation of thioredoxin reductase gene expression in serum-deprived neonatal Wistar rat cardiomyocyte at 0.37 uM incubated for 21 hrs by microarray analysis relative to control. In kind it is functional, Cardiac muscle cell. In a few lines:
as §5

Assay [17] in a line: Upregulation of 3-methylcholanthrene-inducible truncated UDP-glucuronosyl transferase gene expression in serum-deprived neonatal Wistar rat cardiomyocyte at 0.37 uM incubated for 21 hrs by microarray analysis relative to control. It is filed as functional, Cardiac muscle cell. The gist of the method: as §3
Assay [18] concerns Antioxidant response element. The experiment in a line: Induction of ARE-mediated GST Ya mRNA expression in MIF siRNA transfected rat H9c2 cells at 3 uM measured after 24 hrs by RT-qPCR analysis. In kind it is cell-based. The gist of the method: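 H9c2 cells transfected with MIF siRNA or control siRNA (100 nM, Oligofectamine), then treated with 3 μM compound with or without 0.8 μM rMIF for 24 hr. GST Ya and HO-1 mRNA by real-time qPCR; mean ± SD, n = 3. MIF effect on drug efficacy tested by Aspin-Welch test.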

Assay [19] deals with Antioxidant response element. The experiment in a line: Induction of ARE activity in serum-deprived neonatal Wistar rat cardiomyocytes assessed as increase in GST Ya mRNA level up to 3 uM measured after 24 hrs by RT-qPCR analysis. It is filed as cell-based. Particulars: Cardiomyocyte. The gist of the method:
as §2

The nature of assay [20]: Upregulation of catalase gene expression in serum-deprived neonatal Wistar rat cardiomyocyte at 0.37 uM incubated for 21 hrs by microarray analysis relative to control. In kind it is functional, Cardiac muscle cell. In a few lines: as §5
A short description of assay [21]: Reduction in MIF mRNA expression in rat H9c2 cells transfected with MIF siRNA at 3 uM measured after 24 hrs RT-qPCR analysis relative to control. Further details: scale not given: the % may be the effect or the level left. It is filed as functional. In a few lines:
as §1

Assay [22] can be described thus: Upregulation of NAD(P)H: quinone reductase gene expression in serum-deprived neonatal Wistar rat cardiomyocyte at 0.37 uM incubated for 21 hrs by microarray analysis relative to control. In kind it is functional, Cardiac muscle cell. The gist of the method: as §3

What is called inhibition is the relative decrease from the control value, in per cent. The IC50 is the concentration needed to halve the response being measured. On to `O=c1nc(-c2ccccn2)sc2ccccc12` [BTZO-1], for which the Activity in [1] is around 75%; in [9], around 50%; in assay [21], around 80%. In addition, the outcome in [2], in [3], in assay [4], in [5], in assay [7] and in assay [19] was Active. In addition, the “fold change (FC)” value in [6] is reported as 5.2; in assay [10], 2.4; in assay [11] it was 2; in [12], 2.8; in [16] it was 2.8; in assay [17], 2.2. For the same compound, the “fold change (FC)” value in [20] was 2.3; in assay [22], 9.4. The inhibition came out at 13% in [8] and 20% in assay [13]. The IC50 in assay [14] is 71 nM. Also, the inhibition entry in [15] was “Active”. In assay [18], the result was inactive.
